Reference: ChEMBL document CHEMBL1157789, “Design, synthesis and SAR of phenylamino-substituted 5,11-dihydro-dibenzo[a,d]cyclohepten-10-ones and 11H-dibenzo[b,f]oxepin-10-ones as p38 MAP kinase inhibitors” (Bioorg Med Chem Lett, 2010)
Active and inactive are the calls of the source. The rule behind the calls is not given here.

Key:
[1] = Inhibition of p38 assessed as rate of ATF-2 phosphorylation at 10 uM by immunosorbent non-radioactive enzyme assay
Outline: (§1)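 p38α MAP kinase ELISA-type (immunosorbent, non-radioactive) assay. Enzyme was incubated with ATP at 100 µM, ATF-2 as substrate, and test compound at 10^-5 to 10^-8 M. Activity was read as the rate of ATF-2 phosphorylation. SB203580 served as the reference inhibitor.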

[2] = molecular target: RAC-alpha serine/threonine-protein kinase (Homo sapiens) (UniProt P31749); test: Inhibition of AKT1 at 10 uM
[3] = molecular target: T1, NUAK family SNF1-like kinase 1 (Homo sapiens) (UniProt O60285); test: Inhibition of ARK5 at 10 uM
T1 sequence (whole entry): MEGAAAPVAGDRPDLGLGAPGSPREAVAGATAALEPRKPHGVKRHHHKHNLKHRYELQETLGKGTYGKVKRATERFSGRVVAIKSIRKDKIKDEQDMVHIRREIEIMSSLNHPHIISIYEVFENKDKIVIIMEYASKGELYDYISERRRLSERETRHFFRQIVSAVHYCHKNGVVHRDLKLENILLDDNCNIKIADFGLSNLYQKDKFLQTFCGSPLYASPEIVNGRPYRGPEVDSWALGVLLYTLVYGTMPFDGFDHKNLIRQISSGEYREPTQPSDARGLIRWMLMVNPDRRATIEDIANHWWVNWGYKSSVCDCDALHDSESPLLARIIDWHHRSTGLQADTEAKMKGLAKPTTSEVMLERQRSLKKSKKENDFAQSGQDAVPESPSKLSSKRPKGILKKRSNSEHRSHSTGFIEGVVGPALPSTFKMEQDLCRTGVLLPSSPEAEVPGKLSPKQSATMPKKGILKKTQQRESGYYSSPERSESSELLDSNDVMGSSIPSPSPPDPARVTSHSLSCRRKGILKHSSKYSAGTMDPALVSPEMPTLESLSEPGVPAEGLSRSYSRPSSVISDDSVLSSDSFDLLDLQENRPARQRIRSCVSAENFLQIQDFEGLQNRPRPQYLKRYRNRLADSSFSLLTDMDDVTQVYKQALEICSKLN

[4] = molecular target: Aurora kinase B (Homo sapiens) (UniProt Q96GD4); test: Inhibition of Aurora B at 10 uM
[5] = molecular target: Tyrosine-protein kinase receptor UFO (Homo sapiens) (UniProt P30530); test: Inhibition of AXL at 10 uM
[6] = test system: Serine/threonine-protein kinase B-raf (Homo sapiens), P15056 [V600E]; test: Inhibition of B-Raf V600E mutant at 10 uM
[7] = molecular target: Casein kinase II subunit alpha (Homo sapiens) (UniProt P68400); test: Inhibition of CK2alpha1 at 10 uM
[8] = molecular target: Focal adhesion kinase 1 (Homo sapiens) (UniProt Q05397); test: Inhibition of FAK at 10 uM
[9] = molecular target: Insulin-like growth factor 1 receptor (Homo sapiens) (UniProt P08069); test: Inhibition of IGF1R at 10 uM
[10] = molecular target: Insulin receptor (Homo sapiens) (UniProt P06213); test: Inhibition of INSR at 10 uM
[11] = molecular target: Hepatocyte growth factor receptor (Homo sapiens) (UniProt P08581); test: Inhibition of MET at 10 uM
[12] = molecular target: Serine/threonine-protein kinase PLK1 (Homo sapiens) (UniProt P53350); test: Inhibition of PLK1 at 10 uM
[13] = molecular target: Serine/threonine-protein kinase N1 (Homo sapiens) (UniProt Q16512); test: Inhibition of PRK1 at 10 uM
[14] = molecular target: T2, Serine/threonine-protein kinase PLK4 (Homo sapiens) (UniProt O00444); test: Inhibition of SAK at 10 uM
T2 sequence (whole entry): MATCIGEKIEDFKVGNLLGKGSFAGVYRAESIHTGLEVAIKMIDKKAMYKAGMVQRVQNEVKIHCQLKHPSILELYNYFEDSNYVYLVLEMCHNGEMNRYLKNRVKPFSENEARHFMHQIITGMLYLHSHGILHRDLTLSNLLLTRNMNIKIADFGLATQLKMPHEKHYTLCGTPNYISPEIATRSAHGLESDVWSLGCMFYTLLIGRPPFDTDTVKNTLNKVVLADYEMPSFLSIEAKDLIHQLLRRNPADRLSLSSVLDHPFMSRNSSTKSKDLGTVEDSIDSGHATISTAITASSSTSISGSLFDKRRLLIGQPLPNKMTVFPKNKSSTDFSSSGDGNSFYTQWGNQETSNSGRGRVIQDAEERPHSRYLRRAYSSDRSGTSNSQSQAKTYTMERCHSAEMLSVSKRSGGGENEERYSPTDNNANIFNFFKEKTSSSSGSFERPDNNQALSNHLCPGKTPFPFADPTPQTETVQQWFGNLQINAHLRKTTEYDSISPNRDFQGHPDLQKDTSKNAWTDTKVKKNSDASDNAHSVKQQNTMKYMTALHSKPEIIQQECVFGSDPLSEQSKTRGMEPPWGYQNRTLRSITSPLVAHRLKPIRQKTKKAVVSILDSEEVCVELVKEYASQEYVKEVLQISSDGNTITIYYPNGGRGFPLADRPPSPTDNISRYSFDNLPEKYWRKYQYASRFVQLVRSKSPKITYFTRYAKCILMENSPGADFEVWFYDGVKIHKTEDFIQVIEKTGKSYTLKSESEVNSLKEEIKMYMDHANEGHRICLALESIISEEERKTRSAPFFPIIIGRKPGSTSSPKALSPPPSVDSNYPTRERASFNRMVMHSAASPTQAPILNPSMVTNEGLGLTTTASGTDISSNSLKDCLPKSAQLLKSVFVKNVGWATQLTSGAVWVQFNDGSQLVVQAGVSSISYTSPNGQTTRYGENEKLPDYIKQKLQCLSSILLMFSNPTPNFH

[15] = molecular target: Proto-oncogene tyrosine-protein kinase Src (Homo sapiens) (UniProt P12931); test: Inhibition of SRC at 10 uM
[16] = molecular target: BDNF/NT-3 growth factors receptor (Homo sapiens) (UniProt Q16620); test: Inhibition of TRKB at 10 uM
[17] = molecular target: Vascular endothelial growth factor receptor 2 (Homo sapiens) (UniProt P35968); test: Inhibition of VGFR2 at 10 uM
[18] = Inhibition of p38 assessed as rate of ATF-2 phosphorylation by immunosorbent non-radioactive enzyme assay; outline: as §1

Sequence of Serine/threonine-protein kinase PLK1 (Homo sapiens) (P53350 whole entry): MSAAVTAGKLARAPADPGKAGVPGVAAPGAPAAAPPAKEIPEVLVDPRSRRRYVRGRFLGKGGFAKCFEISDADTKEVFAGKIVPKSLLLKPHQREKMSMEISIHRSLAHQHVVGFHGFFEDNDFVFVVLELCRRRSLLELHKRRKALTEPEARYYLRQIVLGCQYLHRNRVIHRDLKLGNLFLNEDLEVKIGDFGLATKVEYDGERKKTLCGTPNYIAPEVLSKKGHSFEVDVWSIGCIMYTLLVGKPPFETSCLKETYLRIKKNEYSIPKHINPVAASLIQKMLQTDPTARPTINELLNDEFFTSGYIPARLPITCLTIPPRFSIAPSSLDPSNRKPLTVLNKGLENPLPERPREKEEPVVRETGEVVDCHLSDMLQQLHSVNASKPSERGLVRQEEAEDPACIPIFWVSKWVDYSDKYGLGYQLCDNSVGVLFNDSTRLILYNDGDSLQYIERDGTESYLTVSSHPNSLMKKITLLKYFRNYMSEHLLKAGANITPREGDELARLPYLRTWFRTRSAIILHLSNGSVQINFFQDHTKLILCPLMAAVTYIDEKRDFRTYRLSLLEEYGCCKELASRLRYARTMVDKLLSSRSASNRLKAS
Sequence of Insulin receptor (Homo sapiens) (P06213 28-758 limits assumed): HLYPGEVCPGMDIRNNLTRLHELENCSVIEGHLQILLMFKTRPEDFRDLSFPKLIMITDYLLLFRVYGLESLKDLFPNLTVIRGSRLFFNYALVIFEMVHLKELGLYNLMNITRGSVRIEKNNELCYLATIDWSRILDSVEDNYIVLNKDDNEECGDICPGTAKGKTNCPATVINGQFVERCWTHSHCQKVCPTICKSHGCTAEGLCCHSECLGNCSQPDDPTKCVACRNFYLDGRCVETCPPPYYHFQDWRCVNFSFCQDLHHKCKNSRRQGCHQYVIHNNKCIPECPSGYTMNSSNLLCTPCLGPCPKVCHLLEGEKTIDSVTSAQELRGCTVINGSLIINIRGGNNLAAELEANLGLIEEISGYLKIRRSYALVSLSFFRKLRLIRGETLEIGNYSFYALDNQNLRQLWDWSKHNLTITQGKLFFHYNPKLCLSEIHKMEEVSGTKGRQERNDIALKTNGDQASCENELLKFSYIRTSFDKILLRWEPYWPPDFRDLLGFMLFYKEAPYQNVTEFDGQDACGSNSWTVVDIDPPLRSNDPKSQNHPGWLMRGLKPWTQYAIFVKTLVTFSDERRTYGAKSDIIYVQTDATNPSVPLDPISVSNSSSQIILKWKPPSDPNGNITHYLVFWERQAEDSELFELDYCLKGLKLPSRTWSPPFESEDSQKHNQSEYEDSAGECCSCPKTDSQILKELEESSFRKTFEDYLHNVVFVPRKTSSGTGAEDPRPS
Sequence of Insulin receptor (Homo sapiens) (P06213 763-1382 limits assumed): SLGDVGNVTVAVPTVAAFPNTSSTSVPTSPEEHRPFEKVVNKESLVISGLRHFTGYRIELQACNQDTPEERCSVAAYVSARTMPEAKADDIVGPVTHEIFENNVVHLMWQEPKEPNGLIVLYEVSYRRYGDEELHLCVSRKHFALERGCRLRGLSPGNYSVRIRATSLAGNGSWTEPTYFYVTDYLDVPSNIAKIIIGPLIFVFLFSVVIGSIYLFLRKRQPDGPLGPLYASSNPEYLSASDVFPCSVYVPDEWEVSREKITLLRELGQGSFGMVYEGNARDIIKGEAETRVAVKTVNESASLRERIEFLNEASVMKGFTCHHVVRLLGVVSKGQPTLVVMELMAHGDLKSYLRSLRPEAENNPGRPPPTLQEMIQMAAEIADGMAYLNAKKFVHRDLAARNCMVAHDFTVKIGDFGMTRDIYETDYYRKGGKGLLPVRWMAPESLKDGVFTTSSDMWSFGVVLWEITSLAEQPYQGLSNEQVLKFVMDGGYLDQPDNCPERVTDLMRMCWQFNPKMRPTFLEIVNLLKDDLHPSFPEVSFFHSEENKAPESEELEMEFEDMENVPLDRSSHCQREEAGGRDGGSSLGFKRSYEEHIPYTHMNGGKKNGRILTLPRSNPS
Sequence of Insulin-like growth factor 1 receptor (Homo sapiens) (P08069 31-736 limits assumed): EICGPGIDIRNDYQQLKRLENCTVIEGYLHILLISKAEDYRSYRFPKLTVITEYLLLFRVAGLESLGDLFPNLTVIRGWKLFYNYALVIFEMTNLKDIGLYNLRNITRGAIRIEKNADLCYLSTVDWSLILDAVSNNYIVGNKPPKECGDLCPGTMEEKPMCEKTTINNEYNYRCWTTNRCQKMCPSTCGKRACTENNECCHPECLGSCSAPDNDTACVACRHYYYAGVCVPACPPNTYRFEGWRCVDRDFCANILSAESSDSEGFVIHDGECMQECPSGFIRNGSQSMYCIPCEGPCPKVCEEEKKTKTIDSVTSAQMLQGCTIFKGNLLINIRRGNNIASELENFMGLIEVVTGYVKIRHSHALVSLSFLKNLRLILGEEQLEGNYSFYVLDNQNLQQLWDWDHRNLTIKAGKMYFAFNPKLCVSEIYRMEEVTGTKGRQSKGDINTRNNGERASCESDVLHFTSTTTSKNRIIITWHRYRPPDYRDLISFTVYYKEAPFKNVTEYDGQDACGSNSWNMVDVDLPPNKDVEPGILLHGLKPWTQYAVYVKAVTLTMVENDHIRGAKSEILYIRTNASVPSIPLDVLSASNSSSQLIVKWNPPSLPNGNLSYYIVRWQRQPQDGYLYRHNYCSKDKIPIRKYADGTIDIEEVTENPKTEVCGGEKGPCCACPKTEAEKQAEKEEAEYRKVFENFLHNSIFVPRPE
Sequence of Insulin-like growth factor 1 receptor (Homo sapiens) (P08069 741-1367 limits assumed): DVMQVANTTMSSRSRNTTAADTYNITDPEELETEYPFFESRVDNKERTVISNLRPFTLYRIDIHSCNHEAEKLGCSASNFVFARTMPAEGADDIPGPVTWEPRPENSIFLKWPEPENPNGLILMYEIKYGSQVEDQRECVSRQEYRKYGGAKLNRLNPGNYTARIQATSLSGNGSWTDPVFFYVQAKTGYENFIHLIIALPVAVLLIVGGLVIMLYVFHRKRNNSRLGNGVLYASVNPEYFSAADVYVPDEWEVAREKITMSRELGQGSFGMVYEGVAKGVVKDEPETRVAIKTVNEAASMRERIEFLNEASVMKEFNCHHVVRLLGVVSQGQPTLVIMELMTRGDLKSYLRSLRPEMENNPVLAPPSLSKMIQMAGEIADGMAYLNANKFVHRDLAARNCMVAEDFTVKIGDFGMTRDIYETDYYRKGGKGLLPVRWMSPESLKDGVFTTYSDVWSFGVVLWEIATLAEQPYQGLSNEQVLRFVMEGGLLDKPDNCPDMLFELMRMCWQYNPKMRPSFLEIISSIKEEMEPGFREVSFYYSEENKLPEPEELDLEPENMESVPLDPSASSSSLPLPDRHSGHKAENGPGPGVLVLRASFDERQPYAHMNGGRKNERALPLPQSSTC
Sequence of Serine/threonine-protein kinase B-raf (Homo sapiens), P15056 [V600E] (P15056 whole entry V600E): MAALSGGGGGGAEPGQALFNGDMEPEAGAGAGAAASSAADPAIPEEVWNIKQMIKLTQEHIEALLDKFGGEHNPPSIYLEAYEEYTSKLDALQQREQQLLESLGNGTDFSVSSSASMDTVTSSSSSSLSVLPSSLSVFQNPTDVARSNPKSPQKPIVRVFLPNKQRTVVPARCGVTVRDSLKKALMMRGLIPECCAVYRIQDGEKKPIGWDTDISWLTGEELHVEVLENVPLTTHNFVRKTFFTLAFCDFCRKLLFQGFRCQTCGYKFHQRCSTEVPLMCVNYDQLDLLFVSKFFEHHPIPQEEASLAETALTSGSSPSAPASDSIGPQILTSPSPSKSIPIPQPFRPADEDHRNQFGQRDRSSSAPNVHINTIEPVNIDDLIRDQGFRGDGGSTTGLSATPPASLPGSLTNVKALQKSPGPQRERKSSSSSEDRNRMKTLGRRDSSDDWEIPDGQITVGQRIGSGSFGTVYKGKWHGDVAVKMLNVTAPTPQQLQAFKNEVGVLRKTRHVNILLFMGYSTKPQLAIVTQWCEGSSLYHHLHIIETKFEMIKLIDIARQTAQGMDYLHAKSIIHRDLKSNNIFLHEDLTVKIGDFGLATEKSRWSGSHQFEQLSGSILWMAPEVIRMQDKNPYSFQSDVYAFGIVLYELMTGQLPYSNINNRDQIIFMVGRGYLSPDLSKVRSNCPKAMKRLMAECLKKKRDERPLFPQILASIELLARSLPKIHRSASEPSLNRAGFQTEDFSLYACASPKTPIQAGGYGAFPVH
Sequence of Proto-oncogene tyrosine-protein kinase Src (Homo sapiens) (P12931 2-536 limits assumed): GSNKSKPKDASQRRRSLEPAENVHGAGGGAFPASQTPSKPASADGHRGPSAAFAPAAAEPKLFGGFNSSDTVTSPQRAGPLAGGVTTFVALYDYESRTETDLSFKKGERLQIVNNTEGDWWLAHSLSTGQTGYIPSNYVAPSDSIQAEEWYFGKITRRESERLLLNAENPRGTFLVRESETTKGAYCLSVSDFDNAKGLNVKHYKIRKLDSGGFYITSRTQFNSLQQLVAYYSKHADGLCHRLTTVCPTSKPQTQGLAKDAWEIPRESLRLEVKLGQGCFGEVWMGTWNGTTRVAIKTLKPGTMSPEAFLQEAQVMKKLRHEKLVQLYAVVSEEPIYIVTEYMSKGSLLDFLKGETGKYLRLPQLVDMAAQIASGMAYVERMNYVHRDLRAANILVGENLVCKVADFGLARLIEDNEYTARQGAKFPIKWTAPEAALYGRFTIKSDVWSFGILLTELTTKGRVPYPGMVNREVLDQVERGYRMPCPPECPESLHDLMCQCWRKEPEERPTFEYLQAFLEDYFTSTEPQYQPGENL
Sequence of Casein kinase II subunit alpha (Homo sapiens) (P68400 whole entry, looked up): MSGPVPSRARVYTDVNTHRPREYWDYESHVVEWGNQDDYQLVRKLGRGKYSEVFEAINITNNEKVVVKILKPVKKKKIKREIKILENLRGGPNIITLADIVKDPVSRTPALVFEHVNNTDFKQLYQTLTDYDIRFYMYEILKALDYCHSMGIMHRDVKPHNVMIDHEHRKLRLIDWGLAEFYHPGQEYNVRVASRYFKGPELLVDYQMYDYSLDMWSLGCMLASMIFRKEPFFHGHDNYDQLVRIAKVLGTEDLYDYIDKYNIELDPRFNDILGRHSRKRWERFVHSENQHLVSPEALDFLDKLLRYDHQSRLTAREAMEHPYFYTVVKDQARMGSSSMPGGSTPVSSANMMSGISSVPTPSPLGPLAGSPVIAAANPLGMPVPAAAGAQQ

Compound	inhibition [1] [%]	inhibition [2]	inhibition [3]	inhibition [4]	inhibition [5]	inhibition [6]	inhibition [7]	inhibition [8]	inhibition [9]	inhibition [10]	inhibition [11]	inhibition [12]	inhibition [13]	inhibition [14]	inhibition [15]	inhibition [16]	inhibition [17]	IC50 [18] [nM]
O=C1Cc2ccccc2Oc2ccc(Nc3ccccc3)cc21	25	–	–	–	–	–	–	–	–	–	–	–	–	–	–	–	–	–
O=C1Cc2ccccc2Cc2c(Nc3ccc(F)cc3F)cccc21	6	–	–	–	–	–	–	–	–	–	–	–	–	–	–	–	–	–
Nc1ccccc1Nc1ccc2c(c1)C(=O)Cc1ccccc1O2	36	–	–	–	–	–	–	–	–	–	–	–	–	–	–	–	–	–
Nc1ccc(Nc2ccc3c(c2)Cc2ccccc2CC3=O)cc1	15	inactive	inactive	inactive	inactive	inactive	inactive	inactive	inactive	inactive	inactive	inactive	inactive	inactive	inactive	inactive	inactive	–
O=C1Cc2ccccc2Cc2cc(-c3ccccc3)ccc21	43	inactive	inactive	inactive	inactive	inactive	inactive	inactive	inactive	inactive	inactive	inactive	inactive	inactive	inactive	inactive	inactive	–
Nc1ccccc1Nc1cccc2c1Oc1ccccc1CC2=O	37	–	–	–	–	–	–	–	–	–	–	–	–	–	–	–	–	–
O=C1Cc2ccccc2Cc2cc(NCc3ccccc3)ccc21	9	inactive	inactive	inactive	inactive	inactive	inactive	inactive	inactive	inactive	inactive	inactive	inactive	inactive	inactive	inactive	inactive	–
O=C1Cc2ccccc2Oc2c(Nc3ccccc3)cccc21	32	–	–	–	–	–	–	–	–	–	–	–	–	–	–	–	–	–
O=C1Cc2ccccc2Cc2ccc(Nc3ccc(F)cc3F)cc21	44	–	–	–	–	–	–	–	–	–	–	–	–	–	–	–	–	–
O=C1Cc2ccccc2Oc2c(Nc3ccc(F)cc3F)cccc21	12	–	–	–	–	–	–	–	–	–	–	–	–	–	–	–	–	–
O=C1Cc2cc(Nc3ccccc3)ccc2Cc2ccccc21	47	inactive	inactive	inactive	inactive	inactive	inactive	inactive	inactive	inactive	inactive	inactive	inactive	inactive	inactive	inactive	inactive	–
Nc1cc(F)ccc1Nc1ccc2c(c1)CC(=O)c1ccccc1C2	–	inactive	inactive	inactive	inactive	inactive	inactive	inactive	inactive	inactive	inactive	inactive	inactive	inactive	inactive	inactive	inactive	980
Nc1cc(F)ccc1Nc1ccc2c(c1)C(=O)Cc1ccccc1O2	46	–	–	–	–	–	–	–	–	–	–	–	–	–	–	–	–	–
O=C1Cc2ccc(Nc3ccccc3)cc2Cc2ccccc21	–	inactive	inactive	inactive	inactive	inactive	inactive	inactive	inactive	inactive	inactive	inactive	inactive	inactive	inactive	inactive	inactive	3210
O=C1Cc2ccccc2Cc2c(Nc3ccccc3)cccc21	47	–	–	–	–	–	–	–	–	–	–	–	–	–	–	–	–	–
